Test results: ChEMBL document CHEMBL1136510, “Nociceptin/Orphanin FQ(1-13)NH2 analogues modified in the Phe1-Gly2 peptide bond” (Bioorg Med Chem Lett, 2003)
Active and inactive are the calls of the source. No cut-off for these calls is given here.

Columns and labels:
[1] = organism: Mus musculus; experiment: (§1) Agonistic activity determined by its ability to inhibit the electrically evoked contraction of the mouse vas deferens (mVD); assay type: functional
In short: (§2)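 Isolated mouse vas deferens, electrically stimulated; inhibition of evoked twitch contraction. Cumulative concentration-response curves up to 10 µM (highest concentration tested); potency expressed as pEC50.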

[2] = organism: Mus musculus; experiment: as §1; assay type: functional, organism-based; in short: as §2
[3] = organism: Mus musculus; experiment: Agonistic activity determined by its ability to inhibit the electrically evoked contraction of the mouse vas deferens (mVD); Inactive up to 10 uM; assay type: functional; in short: as §2

SMILES | Emax [1] | EC50 [2] | Log EC50 [3]
C[C@H](NC(=O)CNC(=O)[C@@H](NC(=O)[C@H](Cc1ccccc1)NC(=O)CNC(=O)CNC(=O)[C@@H](N)Cc1ccccc1)[C@@H](C)O)C(=O)N[C@@H](CCCNC(=N)N)C(=O)N[C@@H](CCCCN)C(=O)N[C@@H](CO)C(=O)N[C@@H](C)C(=O)N[C@@H](CCCNC(=N)N)C(=O)N[C@@H](CCCCN)C(N)=O | 90% | 14.1 nM | 
C[C@H](NC(=O)CNC(=O)[C@@H](NC(=O)[C@H](Cc1ccccc1)NC(=O)CNC(=O)CNC[C@@H](N)Cc1ccccc1)[C@H](C)O)C(=O)N[C@@H](CCCN=C(N)N)C(=O)N[C@@H](CCCCN)C(=O)N[C@@H](CO)C(=O)N[C@@H](C)C(=O)N[C@@H](CCCN=C(N)N)C(=O)N[C@@H](CCCCN)C(N)=O |  |  | inactive
